The values below come from paper PMC12393906 (Molecular Therapy, 2025).

pIC50, pKd: −log10 of the molar value.

The term pIC50 denotes −log10 of the IC50, conventionally taken in molar units. Usually pKd stands for the Kd on a negative log10 scale, so that one unit is a factor of ten.

The target in data set [1] is T1, Recombinant human ERO1α (Homo sapiens, UniProt Q96HE7).
T1 sequence (Q96HE7 24-468): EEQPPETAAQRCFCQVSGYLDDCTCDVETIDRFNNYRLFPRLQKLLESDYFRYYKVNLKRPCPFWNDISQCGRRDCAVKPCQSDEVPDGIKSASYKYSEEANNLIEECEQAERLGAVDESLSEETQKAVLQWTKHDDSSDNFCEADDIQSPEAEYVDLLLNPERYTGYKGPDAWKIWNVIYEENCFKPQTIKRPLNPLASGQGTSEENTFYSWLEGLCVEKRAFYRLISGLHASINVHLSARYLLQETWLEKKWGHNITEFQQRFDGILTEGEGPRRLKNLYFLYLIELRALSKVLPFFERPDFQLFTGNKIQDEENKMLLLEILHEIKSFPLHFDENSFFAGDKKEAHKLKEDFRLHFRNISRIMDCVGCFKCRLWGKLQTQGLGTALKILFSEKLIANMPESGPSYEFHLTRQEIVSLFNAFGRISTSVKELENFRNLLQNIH
The data set is described as follows: fluorescence-based ERO1α activity assay. To be noted: 0.01–1 μM FAD. The format is biochemical.

Data set [2] relates to C57BL/6 mice. The data set is described as follows: FeCl3-induced carotid arterial thrombosis. Format: in vivo, mouse. To be noted: iv 5 μg/g BW; 7% or 10% FeCl3. In outline: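 Male and female mice, 8–12 weeks, were anaesthetised with ip ketamine/xylazine. A 2 × 2 mm filter disc carrying 1.2 μL of 7 or 10% FeCl3 was placed on the carotid artery for 2 min. Flow was monitored by Doppler flow meter. TTO was the time from disc removal to stable occlusion (no flow for 5 min).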

The subject of data set [3] is C57BL/6 mice. The data set is described as follows: Tail bleeding time and hemoglobin content. To be noted: iv 5 μg/g BW. Format: in vivo, mouse.
The subject of data set [4] is lysine-specific demethylase 1. As to conditions: cited from earlier work.
Data set [5] concerns Mao-A. As to conditions: read-out: IC50 (Mao-A); cited from earlier work.
The subject of data set [6] is ERO1α. To be noted: read-out: IC50 (ERO1α); cited from earlier work.
The target in data set [7] is ERO1α. As to conditions: read-out: KD (ERO1α); cited from earlier work.

Turning to `Cc1cc2nc3c(=O)[nH]c(=O)nc-3n(C[C@H](O)[C@H](O)[C@H](O)COP(=O)(O)OP(=O)(O)OC[C@H]3O[C@@H](n4cnc5c(N)ncnc54)[C@H](O)[C@@H]3O)c2cc1C` [FAD, flavin adenine dinucleotide], the “effect of exogenous FAD on ERO1α activity” value in data set [1] is given as “significantly increased ERO1α activity”.

For the molecule eptifibatide, the “time to occlusion (TTO)” value in data set [2] was “significantly prolonged TTO irrespective of the FeCl3 concentration”. Further, the “tail bleeding times and blood loss” value in data set [3] is reported as “markedly increased both”.

As to `CN(C)c1ccc(/C=C2\Oc3cc(O)ccc3C2=O)cc1` [Compound T151742], in data set [4], the “binding to lysine-specific demethylase 1” value is recorded as “does not bind”. In addition, the pIC50 was 6.00 in data set [5] and 5.06 in data set [6]. Further, in data set [7], the pKd was 4.50.
